The text below walks through data of ChEMBL document CHEMBL3098117, “Identification and optimization of an aminoalcohol-carbazole series with antimalarial properties” (ACS Med Chem Lett, 2013).

Activity calls are given as the source filed them. The rule behind the calls is not given here.

A short description of data set [1]: Genotoxicity in micronucleus (unknown origin).
The nature of data set [2]: Oral bioavailability in NMRI mouse at 5 mg/kg by LC-MS/MS analysis. The format is ADME, organism-based. To be noted: in vivo.
For data set [3], the system named is Plasmodium falciparum. As to the kind of experiment: Antimalarial activity against chloroquine, pyrimethamine, quinine-resistant Plasmodium falciparum V1S. It is filed as functional. To be noted: VS/1.
The test system of data set [4] is Plasmodium berghei. Nature of the data set: Antimalarial activity against Plasmodium berghei ANKA expressing GFP infected in NMRI mouse assessed as reduction in parasitemia at 100 mg/kg/day, po qd for 4 days measured at 24 hrs after last dose relative to control. Also on record: scale not given: the % may be the effect or the level left. The format is functional. An outline of the steps:
(§1)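 P. berghei-infected mice dosed orally once daily on days 0–3, first dose 4 h postinfection, at 3, 10, 30 and 100 mg/kg/day. Red blood cell parasitemia and plasma exposure measured on day 4, 24 h after last dose; ED50 derived from dose-response; survival then monitored for 26 further days as mean survival days.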

The target of data set [5] is T1, Potassium/sodium hyperpolarization-activated cyclic nucleotide-gated channel 4 (Homo sapiens) (UniProt Q9Y3Q4).
T1 sequence (whole entry): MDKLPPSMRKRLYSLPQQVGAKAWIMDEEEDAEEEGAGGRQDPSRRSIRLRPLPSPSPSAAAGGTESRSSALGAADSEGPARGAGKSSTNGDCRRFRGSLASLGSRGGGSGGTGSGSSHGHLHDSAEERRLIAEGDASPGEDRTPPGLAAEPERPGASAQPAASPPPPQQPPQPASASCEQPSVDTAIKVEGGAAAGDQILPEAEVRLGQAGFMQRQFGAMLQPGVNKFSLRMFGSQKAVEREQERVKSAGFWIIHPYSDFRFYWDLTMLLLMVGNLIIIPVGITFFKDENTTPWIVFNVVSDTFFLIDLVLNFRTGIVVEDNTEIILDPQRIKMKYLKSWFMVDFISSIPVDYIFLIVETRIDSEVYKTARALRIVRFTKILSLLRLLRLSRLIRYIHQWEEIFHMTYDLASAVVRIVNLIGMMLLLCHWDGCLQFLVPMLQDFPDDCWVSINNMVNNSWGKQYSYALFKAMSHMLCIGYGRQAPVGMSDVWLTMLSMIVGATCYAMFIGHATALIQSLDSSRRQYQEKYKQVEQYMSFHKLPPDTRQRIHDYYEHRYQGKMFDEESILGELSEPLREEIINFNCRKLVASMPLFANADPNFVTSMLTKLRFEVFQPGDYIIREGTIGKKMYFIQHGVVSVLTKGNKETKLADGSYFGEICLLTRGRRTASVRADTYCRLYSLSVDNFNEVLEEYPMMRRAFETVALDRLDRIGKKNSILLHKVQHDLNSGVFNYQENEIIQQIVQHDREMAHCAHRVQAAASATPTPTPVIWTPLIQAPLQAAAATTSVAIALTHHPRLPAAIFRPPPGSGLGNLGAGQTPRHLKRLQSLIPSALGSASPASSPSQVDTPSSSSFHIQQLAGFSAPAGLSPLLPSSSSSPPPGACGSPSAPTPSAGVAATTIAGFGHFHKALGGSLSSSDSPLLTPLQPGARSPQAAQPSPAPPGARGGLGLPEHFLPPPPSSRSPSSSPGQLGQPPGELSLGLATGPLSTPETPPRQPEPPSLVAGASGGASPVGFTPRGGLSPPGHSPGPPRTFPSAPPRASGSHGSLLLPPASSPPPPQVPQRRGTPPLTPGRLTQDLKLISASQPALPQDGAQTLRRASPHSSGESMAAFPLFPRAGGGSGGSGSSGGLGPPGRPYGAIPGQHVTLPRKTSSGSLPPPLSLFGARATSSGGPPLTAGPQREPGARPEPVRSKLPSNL
Nature of the data set: Inhibition of human HCN4 channel.

For another data set, the target named is Cytochrome P450 2D6 (Homo sapiens, UniProt P10635). As to the kind of experiment: Inhibition of human recombinant CYP2D6 expressed in baculovirus-infected insect cells preincubated for 15 mins followed by substrate addition measured after 30 mins by luminescence assay. The format is ADME. To be noted: recombinant enzyme, 0.5 h.
Data set [6] relates to Salmonella typhimurium. Nature of the data set: Mutagenic activity in Salmonella typhimurium by Ames test under metabolic conditions. It is filed as toxicity, organism-based. The settings on record: salmonella enterica subsp. enterica serovar typhimurium.
Data set [7] has as its system Plasmodium falciparum. Nature of the data set: Antimalarial activity against chloroquine and pyrimethamine-resistant Plasmodium falciparum K1. It is filed as functional, organism-based. In outline:
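P. falciparum cultured with test drug in human red blood cells for 3 days. Growth read out as hypoxanthine incorporation.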

A short description of data set [8]: Volume of distribution at steady state in NMRI mouse at 1 mg/kg, iv by LC-MS/MS analysis. The format is ADME, organism-based. Also on record: dose 1 mg/kg, route intravenous. To be noted: in vivo, read-out: Vdss.
The target in another data set is hERG (KCNH2) (Homo sapiens, UniProt Q12809). Nature of the data set: Inhibition of human ERG expressed in CHO cells at 10 uM relative to control. The format is cell-based. The settings on record: CHO cells expressing human ERG.
The target in data set [9] is Potassium voltage-gated channel subfamily A member 5 (Homo sapiens) (UniProt P22460). As to the kind of experiment: Inhibition of human Kv1.5 channel.
Data set [10] deals with Plasmodium berghei. As to the kind of experiment: Antimalarial activity against Plasmodium berghei ANKA expressing GFP infected in NMRI mouse assessed as effect on mouse survival at 10 mg/kg/day, po qd for 4 days measured at 24 hrs after last dose. It is filed as functional, organism-based. In outline:
as §1

In another data set the target is Cytochrome P450 3A4 (Homo sapiens, UniProt P08684). Nature of the data set: Inhibition of human recombinant CYP3A4 expressed in baculovirus-infected insect cells preincubated for 15 mins followed by substrate addition measured after 30 mins by luminescence assay. The format is ADME. The settings on record: recombinant enzyme, 0.5 h.
Data set [11] deals with T2, Inward rectifier potassium channel 2 (Homo sapiens, UniProt P63252).
T2 sequence (P63252 whole entry): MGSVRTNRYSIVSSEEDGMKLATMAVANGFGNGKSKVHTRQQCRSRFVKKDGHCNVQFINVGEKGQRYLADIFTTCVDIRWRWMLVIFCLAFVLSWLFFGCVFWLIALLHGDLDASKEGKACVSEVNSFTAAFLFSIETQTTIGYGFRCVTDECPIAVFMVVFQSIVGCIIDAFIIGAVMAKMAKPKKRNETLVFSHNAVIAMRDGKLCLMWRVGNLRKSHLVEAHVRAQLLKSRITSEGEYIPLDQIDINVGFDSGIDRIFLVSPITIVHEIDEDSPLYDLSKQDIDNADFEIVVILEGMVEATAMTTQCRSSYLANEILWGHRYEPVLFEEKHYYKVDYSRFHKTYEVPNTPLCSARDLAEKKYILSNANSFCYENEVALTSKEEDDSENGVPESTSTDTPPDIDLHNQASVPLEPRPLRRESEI
Nature of the data set: Inhibition of human Kir2.1 channel.

The test system of data set [12] is Salmonella typhimurium. Nature of the data set: Mutagenic activity in Salmonella typhimurium by Ames test. It is filed as toxicity, organism-based. The settings on record: salmonella enterica subsp. enterica serovar typhimurium.
For data set [13], the system named is Plasmodium berghei. As to the kind of experiment: Antimalarial activity against Plasmodium berghei ANKA expressing GFP infected in NMRI mouse assessed as increase in mouse survival at 30 mg/kg/day, po qd for 4 days measured at 24 hrs after last dose. The format is functional, organism-based. An outline of the steps:
as §1

Data set [14] addresses Voltage-dependent L-type calcium channel subunit alpha-1C (Homo sapiens, UniProt Q13936). Nature of the data set: Inhibition of human Cav1.2 channel.
Data set [15] concerns Plasmodium berghei. As to the kind of experiment: Antimalarial activity against Plasmodium berghei ANKA expressing GFP infected in NMRI mouse assessed as mean survival days at 100 mg/kg/day, po qd for 4 days measured at 24 hrs after last dose. It is filed as functional. An outline of the steps: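 P. berghei-infected mice dosed orally once daily on days 0–3, starting 4 h postinfection, in groups of 3, 10, 30 and 100 mg/kg/day. Red blood cell parasitemia and plasma exposure measured on day 4, 24 h after the last dose. Mean survival days then monitored over 26 further days.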

hERG (KCNH2), sequence (Q12809 whole entry): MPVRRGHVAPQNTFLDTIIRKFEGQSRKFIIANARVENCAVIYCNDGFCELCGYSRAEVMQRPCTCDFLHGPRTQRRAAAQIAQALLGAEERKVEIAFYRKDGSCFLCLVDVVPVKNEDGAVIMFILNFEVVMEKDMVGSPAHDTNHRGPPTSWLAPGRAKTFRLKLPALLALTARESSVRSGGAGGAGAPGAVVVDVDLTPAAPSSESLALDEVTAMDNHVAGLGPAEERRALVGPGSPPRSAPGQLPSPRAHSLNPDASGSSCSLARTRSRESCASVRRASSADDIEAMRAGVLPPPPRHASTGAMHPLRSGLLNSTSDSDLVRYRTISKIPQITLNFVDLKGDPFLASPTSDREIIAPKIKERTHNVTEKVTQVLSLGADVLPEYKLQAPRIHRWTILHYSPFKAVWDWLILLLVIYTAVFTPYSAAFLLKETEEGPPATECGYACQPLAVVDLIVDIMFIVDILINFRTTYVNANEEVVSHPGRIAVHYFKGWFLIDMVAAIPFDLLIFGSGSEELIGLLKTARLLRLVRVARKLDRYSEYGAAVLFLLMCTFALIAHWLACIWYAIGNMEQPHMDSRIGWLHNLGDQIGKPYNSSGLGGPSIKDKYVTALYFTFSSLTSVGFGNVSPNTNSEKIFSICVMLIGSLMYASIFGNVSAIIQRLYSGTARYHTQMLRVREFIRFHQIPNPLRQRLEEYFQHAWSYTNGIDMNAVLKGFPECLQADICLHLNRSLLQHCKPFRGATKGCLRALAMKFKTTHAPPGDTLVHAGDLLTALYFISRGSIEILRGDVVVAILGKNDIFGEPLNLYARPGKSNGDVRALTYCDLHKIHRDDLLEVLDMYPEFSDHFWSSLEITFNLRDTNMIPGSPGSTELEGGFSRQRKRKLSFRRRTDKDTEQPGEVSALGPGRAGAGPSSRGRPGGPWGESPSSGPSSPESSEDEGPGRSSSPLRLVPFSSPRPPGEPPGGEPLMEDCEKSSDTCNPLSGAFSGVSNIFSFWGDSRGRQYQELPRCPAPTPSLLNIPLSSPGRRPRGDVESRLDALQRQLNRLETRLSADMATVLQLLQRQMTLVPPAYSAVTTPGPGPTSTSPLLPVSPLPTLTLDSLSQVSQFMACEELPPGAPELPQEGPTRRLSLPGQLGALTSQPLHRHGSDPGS
Cytochrome P450 2D6, sequence (P10635 whole entry): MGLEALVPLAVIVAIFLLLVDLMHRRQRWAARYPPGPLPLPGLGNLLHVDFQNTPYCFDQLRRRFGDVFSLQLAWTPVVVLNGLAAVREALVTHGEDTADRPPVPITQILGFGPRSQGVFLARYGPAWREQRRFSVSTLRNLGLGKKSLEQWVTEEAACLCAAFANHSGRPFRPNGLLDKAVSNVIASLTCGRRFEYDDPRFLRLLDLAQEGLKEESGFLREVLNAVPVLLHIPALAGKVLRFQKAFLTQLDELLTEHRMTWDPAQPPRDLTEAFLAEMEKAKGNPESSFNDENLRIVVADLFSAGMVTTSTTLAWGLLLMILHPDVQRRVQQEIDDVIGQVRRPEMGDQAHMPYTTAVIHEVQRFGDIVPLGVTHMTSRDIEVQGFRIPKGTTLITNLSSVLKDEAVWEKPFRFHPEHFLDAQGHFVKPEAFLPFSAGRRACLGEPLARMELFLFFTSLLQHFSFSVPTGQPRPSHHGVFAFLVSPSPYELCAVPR
Potassium voltage-gated channel subfamily A member 5 (Homo sapiens), sequence (P22460 whole entry): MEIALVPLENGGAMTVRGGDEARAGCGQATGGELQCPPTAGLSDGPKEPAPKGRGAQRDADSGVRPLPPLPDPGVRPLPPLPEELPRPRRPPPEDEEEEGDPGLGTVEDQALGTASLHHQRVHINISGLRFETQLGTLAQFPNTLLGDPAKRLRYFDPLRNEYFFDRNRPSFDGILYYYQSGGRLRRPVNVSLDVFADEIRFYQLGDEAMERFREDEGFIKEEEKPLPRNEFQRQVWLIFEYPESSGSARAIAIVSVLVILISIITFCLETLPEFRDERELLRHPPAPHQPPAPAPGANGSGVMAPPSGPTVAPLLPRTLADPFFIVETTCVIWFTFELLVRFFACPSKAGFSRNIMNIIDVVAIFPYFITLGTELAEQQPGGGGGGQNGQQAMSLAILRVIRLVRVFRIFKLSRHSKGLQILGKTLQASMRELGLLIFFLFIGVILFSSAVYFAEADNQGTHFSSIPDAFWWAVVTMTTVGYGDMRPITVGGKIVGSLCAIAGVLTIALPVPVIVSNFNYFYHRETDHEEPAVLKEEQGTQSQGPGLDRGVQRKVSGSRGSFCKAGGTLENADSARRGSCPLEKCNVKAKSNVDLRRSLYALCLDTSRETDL
Cytochrome P450 3A4, sequence (P08684 whole entry): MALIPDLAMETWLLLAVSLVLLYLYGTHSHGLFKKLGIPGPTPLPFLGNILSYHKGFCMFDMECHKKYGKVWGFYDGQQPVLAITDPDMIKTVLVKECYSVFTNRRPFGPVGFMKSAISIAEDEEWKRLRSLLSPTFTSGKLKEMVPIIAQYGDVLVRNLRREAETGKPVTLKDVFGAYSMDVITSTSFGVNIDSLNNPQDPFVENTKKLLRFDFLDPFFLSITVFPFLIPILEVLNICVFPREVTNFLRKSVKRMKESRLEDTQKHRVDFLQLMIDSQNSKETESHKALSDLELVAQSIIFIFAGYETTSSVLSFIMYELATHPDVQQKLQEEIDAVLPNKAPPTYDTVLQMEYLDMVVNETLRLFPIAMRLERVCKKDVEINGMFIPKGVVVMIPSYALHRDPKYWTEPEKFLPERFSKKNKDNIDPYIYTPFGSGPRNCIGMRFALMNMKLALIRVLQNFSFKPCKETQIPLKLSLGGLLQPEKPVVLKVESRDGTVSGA
Voltage-dependent L-type calcium channel subunit alpha-1C, sequence (Q13936 whole entry): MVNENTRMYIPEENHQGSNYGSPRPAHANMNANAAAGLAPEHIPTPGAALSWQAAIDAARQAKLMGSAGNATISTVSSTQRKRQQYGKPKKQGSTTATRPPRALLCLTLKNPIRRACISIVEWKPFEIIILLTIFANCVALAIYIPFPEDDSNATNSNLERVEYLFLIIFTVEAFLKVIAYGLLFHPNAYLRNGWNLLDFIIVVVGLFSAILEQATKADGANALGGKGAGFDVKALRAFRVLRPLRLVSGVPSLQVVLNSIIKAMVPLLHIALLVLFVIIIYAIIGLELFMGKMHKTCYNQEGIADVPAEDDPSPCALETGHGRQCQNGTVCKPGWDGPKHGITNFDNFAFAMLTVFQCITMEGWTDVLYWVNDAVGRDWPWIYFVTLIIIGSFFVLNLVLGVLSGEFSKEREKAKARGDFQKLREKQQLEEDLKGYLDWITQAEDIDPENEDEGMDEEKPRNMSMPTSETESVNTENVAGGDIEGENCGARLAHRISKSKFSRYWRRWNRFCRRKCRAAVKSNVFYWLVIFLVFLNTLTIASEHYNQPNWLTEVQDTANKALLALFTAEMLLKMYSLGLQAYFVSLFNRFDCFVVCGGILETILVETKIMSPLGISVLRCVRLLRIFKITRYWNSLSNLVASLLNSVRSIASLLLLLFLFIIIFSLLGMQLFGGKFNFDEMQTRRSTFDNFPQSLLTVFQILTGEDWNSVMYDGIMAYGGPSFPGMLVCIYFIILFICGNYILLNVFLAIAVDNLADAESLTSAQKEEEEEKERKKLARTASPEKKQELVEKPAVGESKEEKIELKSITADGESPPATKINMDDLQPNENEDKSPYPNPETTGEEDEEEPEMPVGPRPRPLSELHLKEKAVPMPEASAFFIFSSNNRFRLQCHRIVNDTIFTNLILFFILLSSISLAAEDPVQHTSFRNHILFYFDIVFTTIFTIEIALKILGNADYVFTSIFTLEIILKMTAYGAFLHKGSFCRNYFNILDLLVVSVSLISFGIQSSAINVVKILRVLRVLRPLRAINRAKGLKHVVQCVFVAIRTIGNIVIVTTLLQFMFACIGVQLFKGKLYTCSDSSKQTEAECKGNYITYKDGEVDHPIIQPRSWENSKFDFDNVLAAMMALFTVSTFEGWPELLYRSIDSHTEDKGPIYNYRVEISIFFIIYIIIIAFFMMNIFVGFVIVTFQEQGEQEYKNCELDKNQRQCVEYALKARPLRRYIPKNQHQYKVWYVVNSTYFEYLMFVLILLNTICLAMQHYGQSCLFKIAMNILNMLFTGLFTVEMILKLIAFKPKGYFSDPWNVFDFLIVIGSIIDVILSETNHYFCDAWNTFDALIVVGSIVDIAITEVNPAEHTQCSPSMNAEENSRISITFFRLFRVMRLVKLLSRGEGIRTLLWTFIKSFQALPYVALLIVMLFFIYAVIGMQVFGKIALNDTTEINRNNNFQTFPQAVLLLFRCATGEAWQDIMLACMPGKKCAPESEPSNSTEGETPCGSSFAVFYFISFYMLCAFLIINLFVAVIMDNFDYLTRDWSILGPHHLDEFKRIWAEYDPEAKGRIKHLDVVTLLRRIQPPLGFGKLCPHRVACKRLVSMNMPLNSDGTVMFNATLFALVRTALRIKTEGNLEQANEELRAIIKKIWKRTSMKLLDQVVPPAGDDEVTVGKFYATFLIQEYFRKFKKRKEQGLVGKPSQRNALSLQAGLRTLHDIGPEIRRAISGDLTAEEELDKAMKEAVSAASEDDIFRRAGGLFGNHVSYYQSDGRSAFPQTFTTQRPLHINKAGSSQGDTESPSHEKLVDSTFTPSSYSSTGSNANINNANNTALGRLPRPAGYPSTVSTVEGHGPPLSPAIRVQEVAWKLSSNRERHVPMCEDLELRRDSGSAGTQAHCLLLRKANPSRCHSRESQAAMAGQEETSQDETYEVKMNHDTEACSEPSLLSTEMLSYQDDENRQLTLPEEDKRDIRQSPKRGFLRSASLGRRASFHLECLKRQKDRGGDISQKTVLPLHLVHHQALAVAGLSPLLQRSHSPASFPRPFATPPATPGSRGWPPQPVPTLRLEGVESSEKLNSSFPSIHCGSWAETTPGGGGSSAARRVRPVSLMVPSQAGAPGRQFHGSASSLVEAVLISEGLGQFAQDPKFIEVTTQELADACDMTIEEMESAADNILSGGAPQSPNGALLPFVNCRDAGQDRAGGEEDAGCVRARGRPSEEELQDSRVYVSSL

As to `OC(CNC1CCCCC1)Cn1c2ccc(Br)cc2c2cc(Br)ccc21` (racemic), the Activity entry in data set [1] is reported as “Non-toxic”; in the data set on Plasmodium berghei [4], 99.97%; with Salmonella typhimurium [6], “Non-toxic”; in the data set on Salmonella typhimurium [12] it was “Non-toxic”. This compound showed a bioavailability in data set [2] of 50%. Moreover, the result with Plasmodium falciparum [3], with Plasmodium falciparum [7] and with Plasmodium berghei [13] was Active. Also, the inhibition entry in data set [5] and in data set [9] was “inactive” throughout. In addition, the “inhibition (INH)” value on Cytochrome P450 2D6 is “Active”; on Cytochrome P450 3A4 it was “Active”; in [11] it was “Not Active”; in [14], “Not Active”. The Vd in data set [8] was determined as 13 L/kg. Besides, the inhibition at 10 µM against hERG (KCNH2) turned out to be 99%. Also, the result in the data set on Plasmodium berghei [10] was inactive. For the same compound, the MSD in the data set with Plasmodium berghei [15] came to 30 days.
